Assay results: ChEMBL document CHEMBL1151207, “Enniatins of Fusarium sp. strain F31 and their inhibition of Botrytis cinerea spore germination” (2004)
Converted amounts (≈) assume the structure as drawn.

What follows are compounds tested on Botrytis cinerea (assay: Antifungal activity against Botrytis cinerea 98G1 spore germination after 24 hrs at 20 degC in darkness by microtiter plate method). Conditions: 98G1, 24 h.
Type: functional
How it was run: (§1)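 B. cinerea 98G1 conidia (tomato leaf agar, near-UV induced sporulation, mesh-filtered) suspended at 10⁶ spores/mL in liquid Hagem, 100 μL per well over dried isolated enniatins or commercial enniatin mixture at 10, 25, 50, 75, 100 μg/mL. A620 read at inoculation and after 24 h at 20 ± 1 °C in darkness, plus stereomicroscope 4-rank scale; duplicate wells.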

| MIC [µg/mL] | SMILES |
| --- | --- |
| > 100 | CC(C)[C@@H]1NC(=O)[C@@H](C(C)C)OC(=O)[C@H](C(C)C)N(C)C(=O)[C@@H](C(C)C)OC(=O)[C@H](C(C)C)N(C)C(=O)[C@@H](C(C)C)OC1=O [ENNIATIN B2] |
| > 100 | CC(C)C[C@H]1C(=O)O[C@H](C(C)C)C(=O)N(C)[C@@H](C(C)C)C(=O)O[C@H](C(C)C)C(=O)N(C)[C@@H](C(C)C)C(=O)O[C@H](C(C)C)C(=O)N1C [ENNIATIN B4] |
| > 100 | CC(C)[C@H]1C(=O)O[C@H](C(C)C)C(=O)N(C)[C@@H](C)C(=O)O[C@H](C(C)C)C(=O)N(C)[C@@H](C(C)C)C(=O)O[C@H](C(C)C)C(=O)N1C [ENNIATIN J1] |
| > 100 | CC[C@H]1C(=O)O[C@H](C(C)C)C(=O)N(C)[C@@H](C(C)C)C(=O)O[C@H](C(C)C)C(=O)N(C)[C@@H](C(C)C)C(=O)O[C@H](C(C)C)C(=O)N1C [ENNIATIN K1] |

| SMILES | MIC [µg/mL] |
| --- | --- |
| CC[C@H](C)[C@H]1C(=O)O[C@H](C(C)C)C(=O)N(C)[C@@H](C(C)C)C(=O)O[C@H](C(C)C)C(=O)N(C)[C@@H](C(C)C)C(=O)O[C@H](C(C)C)C(=O)N1C [ENNIATIN B1] | 75 (≈ 115 µM) |
| CC(C)[C@H]1C(=O)O[C@H](C(C)C)C(=O)N(C)[C@@H](C(C)C)C(=O)O[C@H](C(C)C)C(=O)N(C)[C@@H](C(C)C)C(=O)O[C@H](C(C)C)C(=O)N1C [ENNIATIN B] | > 100 |

Each compound was assayed on Botrytis cinerea (assay: Antifungal activity against Botrytis cinerea 98G1 assessed as drug level required for detectable inhibition of fungal growth after 24 hrs at 20 degC in darkness by microtiter plate method). Conditions: not given.
Type: functional
How it was run: as §1

| SMILES | Activity [µg/mL] |
| --- | --- |
| CC[C@H](C)[C@H]1C(=O)O[C@H](C(C)C)C(=O)N(C)[C@@H](C(C)C)C(=O)O[C@H](C(C)C)C(=O)N(C)[C@@H](C(C)C)C(=O)O[C@H](C(C)C)C(=O)N1C [ENNIATIN B1] | 25 |
| CC(C)[C@@H]1NC(=O)[C@@H](C(C)C)OC(=O)[C@H](C(C)C)N(C)C(=O)[C@@H](C(C)C)OC(=O)[C@H](C(C)C)N(C)C(=O)[C@@H](C(C)C)OC1=O [ENNIATIN B2] | >100 |
| CC(C)C[C@H]1C(=O)O[C@H](C(C)C)C(=O)N(C)[C@@H](C(C)C)C(=O)O[C@H](C(C)C)C(=O)N(C)[C@@H](C(C)C)C(=O)O[C@H](C(C)C)C(=O)N1C [ENNIATIN B4] | 50 |
| CC(C)[C@H]1C(=O)O[C@H](C(C)C)C(=O)N(C)[C@@H](C(C)C)C(=O)O[C@H](C(C)C)C(=O)N(C)[C@@H](C(C)C)C(=O)O[C@H](C(C)C)C(=O)N1C [ENNIATIN B] | 100 |
| CC(C)[C@H]1C(=O)O[C@H](C(C)C)C(=O)N(C)[C@@H](C)C(=O)O[C@H](C(C)C)C(=O)N(C)[C@@H](C(C)C)C(=O)O[C@H](C(C)C)C(=O)N1C [ENNIATIN J1] | >100 |
| CC[C@H]1C(=O)O[C@H](C(C)C)C(=O)N(C)[C@@H](C(C)C)C(=O)O[C@H](C(C)C)C(=O)N(C)[C@@H](C(C)C)C(=O)O[C@H](C(C)C)C(=O)N1C [ENNIATIN K1] | 100 |
